pEC50: −log10 of the molar value.
What was measured:
gmAhr1a [1] = biological target: T1, gmAhr1a (Gadus morhua, UniProt A0A6H1Z2L5); experiment: XRE luciferase reporter gene assay in COS-7 cells, gmAhr1a with gmArnt1; format: cell-based, Atlantic cod (Gadus morhua); details: for Activation of transcription of XRE-controlled luciferase reporter gene: increasing concentrations; for Shape of concentration-response: at higher concentrations
T1 sequence (A0A6H1Z2L5 1-957): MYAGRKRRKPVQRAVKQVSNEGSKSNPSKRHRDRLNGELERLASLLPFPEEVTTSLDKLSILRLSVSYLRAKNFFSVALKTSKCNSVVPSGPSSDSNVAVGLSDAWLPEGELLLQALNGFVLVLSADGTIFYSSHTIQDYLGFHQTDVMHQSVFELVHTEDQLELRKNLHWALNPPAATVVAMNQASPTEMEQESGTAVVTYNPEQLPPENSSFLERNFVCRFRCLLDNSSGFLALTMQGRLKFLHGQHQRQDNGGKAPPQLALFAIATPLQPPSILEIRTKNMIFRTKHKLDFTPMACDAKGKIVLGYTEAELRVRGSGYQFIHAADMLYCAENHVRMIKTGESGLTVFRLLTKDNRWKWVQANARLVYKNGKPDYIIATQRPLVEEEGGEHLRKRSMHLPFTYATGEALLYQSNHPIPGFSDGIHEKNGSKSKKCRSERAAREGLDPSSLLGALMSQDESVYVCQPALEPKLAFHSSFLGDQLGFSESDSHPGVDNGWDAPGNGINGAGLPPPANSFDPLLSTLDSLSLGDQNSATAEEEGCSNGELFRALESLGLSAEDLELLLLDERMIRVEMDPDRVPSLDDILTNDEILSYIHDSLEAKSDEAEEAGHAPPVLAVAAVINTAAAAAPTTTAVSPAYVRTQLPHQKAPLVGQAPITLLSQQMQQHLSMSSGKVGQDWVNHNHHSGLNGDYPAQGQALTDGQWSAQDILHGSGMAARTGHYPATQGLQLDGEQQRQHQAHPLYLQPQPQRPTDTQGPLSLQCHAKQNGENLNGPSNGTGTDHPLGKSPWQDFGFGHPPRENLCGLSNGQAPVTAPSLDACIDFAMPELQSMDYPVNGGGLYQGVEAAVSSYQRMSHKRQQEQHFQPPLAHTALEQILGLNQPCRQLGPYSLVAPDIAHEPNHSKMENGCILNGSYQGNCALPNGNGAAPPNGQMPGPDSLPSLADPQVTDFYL

gmAhr2a [2] = biological target: T2, gmAhr2a (Gadus morhua, UniProt A0A6H1Z3G8); experiment: XRE luciferase reporter gene assay in COS-7 cells, gmAhr2a with gmArnt1; format: cell-based, Atlantic cod (Gadus morhua); details: for Activation of transcription of XRE-controlled luciferase reporter gene: increasing concentrations
T2 sequence (A0A6H1Z3G8 1-1127): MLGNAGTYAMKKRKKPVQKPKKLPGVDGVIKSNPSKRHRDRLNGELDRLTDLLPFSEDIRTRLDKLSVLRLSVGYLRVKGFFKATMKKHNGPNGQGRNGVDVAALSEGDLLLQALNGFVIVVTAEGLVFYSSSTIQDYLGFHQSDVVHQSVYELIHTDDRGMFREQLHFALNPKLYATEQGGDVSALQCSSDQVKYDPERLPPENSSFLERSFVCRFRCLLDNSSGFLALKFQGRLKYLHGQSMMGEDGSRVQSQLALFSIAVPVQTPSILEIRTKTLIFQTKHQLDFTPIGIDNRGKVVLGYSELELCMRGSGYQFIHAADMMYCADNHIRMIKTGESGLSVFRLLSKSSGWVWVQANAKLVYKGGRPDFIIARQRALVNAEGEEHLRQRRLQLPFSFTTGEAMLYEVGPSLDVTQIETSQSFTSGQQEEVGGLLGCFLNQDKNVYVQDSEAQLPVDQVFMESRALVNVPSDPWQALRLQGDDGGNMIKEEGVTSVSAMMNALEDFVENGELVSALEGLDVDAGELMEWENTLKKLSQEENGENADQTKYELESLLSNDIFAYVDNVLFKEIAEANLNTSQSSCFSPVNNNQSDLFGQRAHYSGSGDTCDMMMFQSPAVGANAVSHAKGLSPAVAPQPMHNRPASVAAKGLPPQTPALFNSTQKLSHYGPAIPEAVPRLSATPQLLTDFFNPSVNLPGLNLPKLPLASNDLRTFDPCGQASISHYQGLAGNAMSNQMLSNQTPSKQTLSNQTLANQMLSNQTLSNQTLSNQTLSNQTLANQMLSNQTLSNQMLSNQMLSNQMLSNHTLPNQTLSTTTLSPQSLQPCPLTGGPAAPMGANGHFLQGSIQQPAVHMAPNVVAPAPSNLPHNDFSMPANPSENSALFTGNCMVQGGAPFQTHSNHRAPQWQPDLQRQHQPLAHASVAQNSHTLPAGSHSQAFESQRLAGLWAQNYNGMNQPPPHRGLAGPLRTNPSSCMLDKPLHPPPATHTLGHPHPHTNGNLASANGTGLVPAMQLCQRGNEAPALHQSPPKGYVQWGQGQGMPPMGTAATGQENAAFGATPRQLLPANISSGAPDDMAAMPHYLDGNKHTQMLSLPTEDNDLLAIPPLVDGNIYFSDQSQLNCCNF

cyp1a = experiment: Ex vivo precision-cut liver slices, cyp1a mRNA expression by qPCR; format: cell-based, Atlantic cod (Gadus morhua); details: cod liver slices ex vivo, 1 nM was the lowest concentration used
COS-7 cells = experiment: Cytotoxicity in COS-7 cells; format: cell-based, simian; details: for TCDD the effect is at the highest concentration
gmahr1a and gmahr2a = experiment: Ex vivo precision-cut liver slices, gmahr1a and gmahr2a mRNA expression; format: cell-based, Atlantic cod (Gadus morhua); details: cod liver slices ex vivo, increasing concentrations
gmAhr1a [3] = biological target: T1, gmAhr1a; experiment: Velocity sedimentation radioligand binding to in vitro expressed gmAhr1a; design: species or system Atlantic cod (Gadus morhua); details: single concentration, qualitative
fhAhr2a = experiment: Velocity sedimentation radioligand binding to in vitro expressed fhAhr2a; design: species or system Fundulus heteroclitus; details: single concentration, qualitative
[4] = tested on: precision-cut liver slices; experiment: Viability of precision-cut liver slices; format: cell-based, Atlantic cod (Gadus morhua); details: 100 nM
How it was run: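 Precision-cut liver slices from juvenile Atlantic cod of both sexes (about 1.5–2 years old; tank-held in natural seawater at 9 °C, 12:12 h light/dark). Slices were exposed to Ahr agonist test compounds in 0.01% DMSO, with n=5–7 per compound. Viability was read by MTT reduction and cytotoxicity by LDH release.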

gmAhr2a [5] = biological target: T2, gmAhr2a; experiment: Velocity sedimentation radioligand binding to in vitro expressed gmAhr2a; design: species or system Atlantic cod (Gadus morhua); details: [3H]BNF 10 nM, single concentration, qualitative

SMILES	Activation of transcription of XRE-controlled luciferase reporter gene (gmAhr1a [1]; COS-7 cells, gmAhr1a)	Activation of transcription of XRE-controlled luciferase reporter gene (gmAhr2a [2]; COS-7 cells, gmAhr2a)	EC50 (in words) (gmAhr1a [1]; COS-7 cells, gmAhr1a, luciferase reporter)	Shape of concentration-response (gmAhr1a [1]; gmAhr1a)	EC50 (in words) (gmAhr2a [2]; COS-7 cells, gmAhr2a, luciferase reporter)	Concentration at which cyp1a expression was induced (cyp1a) [nM]	Cell viability (COS-7 cells)	Alterations in the expression of gmahr1a and gmahr2a (gmahr1a and gmahr2a)	Specific binding of [3H]TCDD (gmAhr1a [3]; [3H]TCDD 2 nM)	Specific binding of [3H]TCDD (fhAhr2a; [3H]TCDD 2 nM)	pEC50 (gmAhr1a [1])	Emax (gmAhr1a [1]; gmAhr1a compared with gmAhr2a)	pEC50 (gmAhr2a [2])	Viability of liver slices [4]	Specific binding of [3H]BNF (gmAhr1a [3]; [3H]BNF 10 nM)	Specific binding of [3H]BNF (gmAhr2a [5])	Specific binding of [3H]BNF (fhAhr2a; [3H]BNF 10 nM)
Clc1ccc(-c2cc(Cl)c(Cl)c(Cl)c2)cc1Cl [PCB126, 3,3′,4,4′,5-pentachlorobiphenyl]	activated	activated	–	–	–	–	–	–	–	–	–	–	–	–	–	–	–
O=Cc1c2[nH]c3ccccc3c2cc2[nH]c3ccccc3c12 [FICZ, 6-formylindolo[3,2-b]carbazole]	activated	activated	picomolar range	bi-phasic concentration-response	picomolar range	1	no significant alterations in cell viabilities	–	–	–	–	–	–	–	–	–	–
c1ccc2c(c1)cc1ccc3cccc4ccc2c1c34 [B[a]P]	activated	activated	–	–	–	–	–	no significant differences in transcript levels	–	–	–	–	–	–	–	–	–
Clc1cc2c(cc1Cl)Oc1cc(Cl)c(Cl)cc1O2 [TCDD, 2,3,7,8-Tetrachlorodibenzo-p-dioxin]	activated	activated	–	–	–	1	slight reduction in cell viability	no significant differences in transcript levels	Specific binding of [^3H]TCDD was observed	Specific binding of [^3H]TCDD was observed	~9.00	very similar	~8.00	reduced viability	–	–	–
O=c1cc(-c2ccccc2)oc2ccc3ccccc3c12 [BNF, β-naphthoflavone]	activated	activated	–	tendencies to a biphasic concentration-response	–	–	no significant alterations in cell viabilities	–	–	–	–	–	–	–	highest amount of specific binding	only weak or no specific binding	only weak or no specific binding
